# NR3A LBD binder = modulates the human NR3A ligand-binding domain | NR3A LBD differential scanning fluorimetry, Tm shift; 0% = protein alone, 100% = glycine-bound protein | Tm shift relative to glycine control, % at 25 µM | actives 2.5% (n = 340,000) | AID 1259313;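 active = melting temperature shift of at least 10% of the positive control shift, at one fixed dose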
# DNA FID counter = counter-screen for HCV NS3 helicase inhibitors: DNA intercalator displacement; inhibition, % at 7.9 µM; AID 1845; actives 0.17% (n = 290,000); DNA fluorescent intercalator displacement, fluorescence; in the data active = inhibition above about 37%;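 also: 0% = vehicle and 100% = reference compound; higher means more ethidium bromide displaced from hairpin DNA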
# FGF22 binding = binders of recombinant human FGF22 by thermal shift; SYPRO orange fluorescence; percent of sucrose octasulfate shift, DMSO zero; actives 1.5% (n = 340,000); Q9HCT0; activity (Tm shift, normalised), % at 9.99 µM; AID 651658;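 active = mean Tm shift, scaled 0 neutral to 100 positive control, at about 1.3% or above, every replicate too, limit read from the data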
# Target sequence (Q9HCT0 whole entry, looked up): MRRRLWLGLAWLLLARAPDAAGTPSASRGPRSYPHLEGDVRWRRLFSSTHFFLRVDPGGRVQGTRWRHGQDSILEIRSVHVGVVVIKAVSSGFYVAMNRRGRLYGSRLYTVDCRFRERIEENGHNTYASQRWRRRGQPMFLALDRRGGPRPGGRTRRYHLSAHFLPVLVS
# NS3 helicase inh = HCV NS3 helicase inhibition | NS3 helicase DNA unwinding, Cy5 molecular beacon fluorescence | inhibition, % at 10.9 µM | actives 0.56% (n = 290,000);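 active = inhibition above the mean of all tested compounds plus 3 SD, set per campaign, cut at about 35% in these data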;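 also: 0% = DMSO wells and 100% = thioflavine S control wells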
#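 Material: hepatitis C virus NS3 helicase domain fragment enzyme; measured by: Cy5 fluorescence, 0 and 60 min reads; control set: DMSO and thioflavine S; incubation: 60 min unwinding reaction at 25 °C after ATP addition; read-out basis: % inhibition from 60/0 min fluorescence ratio, DMSO 0%, thioflavine S 100%; repeats: singlicate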
# EBNA-1 inh = blocks EBNA-1 binding to DNA; EBNA-1 DNA binding, fluorescence polarization; actives 0.34% (n = 300,000); inhibition, % at 14.8 µM; in the data active = inhibition above about 28%
# ZTA DNA inh = blocks Epstein-Barr virus ZTA, an EBNA-1 counter-screen; actives 0.15% (n = 320,000); inhibition, % at 11 µM; ZTA-DNA binding, fluorescence polarization; in the data active = inhibition above about 33%
# Target sequence (P03206 whole entry, looked up): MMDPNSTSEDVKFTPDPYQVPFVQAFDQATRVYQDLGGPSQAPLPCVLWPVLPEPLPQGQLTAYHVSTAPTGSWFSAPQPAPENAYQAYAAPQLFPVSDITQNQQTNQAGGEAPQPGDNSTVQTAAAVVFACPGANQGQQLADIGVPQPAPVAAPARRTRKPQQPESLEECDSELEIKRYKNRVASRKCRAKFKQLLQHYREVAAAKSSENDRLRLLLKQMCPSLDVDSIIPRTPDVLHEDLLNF
# Starred values were filed as active, the others as inactive; / = not tested or not shown. Rows were chosen to be rich in hits. Some 3.6% of all compounds tested hit in one or more screens of this group.
SMILES,NR3A LBD binder,DNA FID counter,FGF22 binding,NS3 helicase inh,EBNA-1 inh,ZTA DNA inh
O=C(NCC1CC1)[C@@H]1[C@@H](CO)[C@@H]2Cn3c(ccc(-c4ccc(F)cc4)c3=O)[C@H]1N2,/,/,0,/,/,/
COc1ccc(/C=C/C(=O)Nc2ccc(OC)nc2)cc1,26*,-9,0,1,2,3
O=C(Nc1cccc(F)c1)c1ccc(S(=O)(=O)N2CCCCC2)cc1,17*,-25,0,-4,4,2
CCOC(=O)c1cnc2c(Cl)cc(Cl)cc2c1NCCCN1CCOCC1,-1,-3,0,6,0,3
COC(=O)c1ccccc1S(=O)(=O)NC(=O)c1ccccc1,1,3,/,10,-14,-1
C#CCOCCOCCOCCNc1nc(N2CCN(C(=O)[C@H](CCCCN)n3cc(C(N)CC(C)C)nn3)CC2)nc(N2CCN(C(=O)[C@H](CCC(=O)O)n3cc(C(N)[C@H](C)CC)nn3)CC2)n1 (stereo not given in full),1,30,/,-39,-1,-10
CC(=O)N(C)C[C@@H]1Oc2cc(-c3ccc(C)cc3)ccc2S(=O)(=O)N([C@H](C)CO)C[C@H]1C,/,/,1,/,/,/
CCCCNC(=O)CC1N=C2c3ccccc3N=C(SCC(=O)Nc3ccccc3C)N2C1=O (stereo not given),18*,-34,/,2,3,3
COc1ccccc1N1N=C(c2ccc([N+](=O)[O-])cc2)CC1c1ccccc1 (stereo not given),4,1,2.7*,-11,2,10
O=C(Nc1ccc(C(O)(C(F)(F)F)C(F)(F)F)cc1)c1ccc(Cl)c([N+](=O)[O-])c1,13*,18,1,-10,-6,-5
O=[N+]([O-])c1ccc(C[n+]2cccc3c4ccccc4ccc32)cc1,-1,10,43*,-12,4,0
Cc1ccc(SC[C@H](C)CN2CC[C@H](C)CCC2=O)cc1,-1,-42,0,-6,2,-3
O=c1c(/C=N/Nc2ccccc2)c(Sc2nnnn2-c2ccccc2)nc2ccccn12,16*,0,/,5,/,/
O=C(Nc1ccccc1)c1csc(-c2ccccc2)n1,2,-13,0,3,-2,3
O=C(O)CSCc1nc2ccccc2[nH]1,3,1,44*,3,5,10
O=S(=O)(c1ccc(SCCOc2ccc(F)cc2)nc1)N1CCCC1,14*,/,0,/,/,12
CC(C)NC(=O)Nc1ccc2c(c1)C(=O)N(C)[C@H]1CC[C@@H](CC(=O)NCC3CCCCC3)O[C@H]1CO2,/,/,0,/,/,/
C[C@@H]1CCCCO[C@@H](CN(C)CC2CCCCC2)[C@H](C)CN([C@H](C)CO)C(=O)c2cc(NS(=O)(=O)c3ccc(F)cc3)ccc2O1,/,/,0,/,/,/
Cc1ccc2cc(/C=N/Nc3nc4ccccc4[nH]3)c(Cl)nc2c1,12*,-1,0,2,/,/
Cc1ccccc1N=Nc1c(C)[nH]n(-c2ccccc2)c1=O,1,-1,/,-5,/,/
C[C@H](CO)N1C[C@H](C)[C@H](CN(C)C(=O)CCC(F)(F)F)OCCCC[C@H](C)Oc2ccc(NC(=O)CCCN(C)C)cc2C1=O,/,/,0,/,/,/
COCCCNC(=O)CCc1nnc2ccc(N3CCC(C)CC3)nn12,1,-25,0,9,-2,2
O=C(C[C@@H]1CC[C@@H]2NC[C@H](O)COC[C@H]2O1)Nc1ccc(-c2ccccc2)cc1,/,/,0,/,/,/
O=C(Nc1ccccc1)c1ccc(Nc2c([N+](=O)[O-])cc([N+](=O)[O-])c3ccccc23)cc1,11*,1,/,-1,2,-4
O=S(=O)(c1ccc(-c2csc(Nc3ccc(Br)cc3)n2)cc1)N1CCCC1,25*,3,/,12,3,8
SMILES,NR3A LBD binder,DNA FID counter,FGF22 binding,NS3 helicase inh,EBNA-1 inh,ZTA DNA inh
CC1(C)SC(=S)N(NC(=O)Nc2cccc3ccccc23)C1N(O)C(=O)Nc1ccccc1 (stereo not given),23*,-7,0,10,-1,6
C[C@H](CO)N1C[C@H](C)[C@H](CN(C)C(=O)Nc2ccc(C(F)(F)F)cc2)Oc2ccc(NC(=O)Nc3ccc(F)cc3)cc2CC1=O,/,/,1,/,/,/
Cc1noc(C)c1NC(=O)Nc1ccc2c(c1)CC(=O)N([C@@H](C)CO)C[C@@H](C)[C@@H](CN(C)C(=O)Nc1c(C)noc1C)O2,/,/,0,/,/,/
Cc1ccc(NC(=O)c2c(C)noc2-c2snnc2C)cc1,12*,-4,0,22,12,10
CCCC1=NN2C(=N)/C(=C\c3ccc(SCc4ccco4)o3)C(=O)N=C2S1,-4,-29,/,25,50*,61*
C[C@H](CO)N1C[C@H](C)[C@H](CN(C)S(=O)(=O)c2ccccc2)Oc2ccc(N(C)C)cc2CC1=O,/,/,-1,/,/,/
Cc1ccc(S(=O)(=O)Nc2cccc3c2O[C@@H](CN(C)CC2CC2)[C@H](C)CN([C@H](C)CO)C3=O)cc1,/,/,0,/,/,/
N#CCC(=O)Nc1ccc(C(=O)OCC(=O)Nc2ccccc2Sc2ccccc2)cc1,16*,-16,0,2,3,16
COCc1c(C(=O)N/N=C/c2cccc3ccccc23)nnn1-c1nonc1N,31*,-7,1,-10,-6,-13
NC(=O)N/N=C/c1ccc(N2CCOCC2)s1,1,-8,0,-7,-1,-14
Cc1ccc(CN2C(=O)N/C(=C\c3ccc(N4CCOCC4)cc3)C2=O)cc1,17*,-2,/,3,19,-23
O=C(/C=C/c1ccc(F)cc1)Nc1cc(S(=O)(=O)N2CCOCC2)ccc1N1CCOCC1,/,/,0,/,/,/
CCOC(=O)c1c(C)[nH]c(C(=O)OCC(=O)Nc2cc(Cl)ccc2OC)c1C,-5,-1,/,2,13,16
CC(=O)c1ccc(N(CC(=O)Nc2cc(C)on2)S(=O)(=O)c2ccc(C)cc2)cc1,0,/,43*,/,/,/
C[C@H]1CCCCO[C@H](CN(C)C(=O)Cc2ccccc2)[C@@H](C)CN([C@@H](C)CO)C(=O)c2cc(NC(=O)Nc3ccc4c(c3)OCO4)ccc2O1,/,/,-1,/,/,/
COc1cc(C#Cc2c(-c3cncn3C)n(C)c3ccc(-c4cnc(N5CCOCC5)nc4)cc23)cc(OC)c1,-4,/,0,/,/,/
O=C(O)c1ccc(C=NN=C2c3ccccc3-c3ccccc32)cc1,28*,/,0,/,/,/
O=C(N/N=C/C(Br)=C\c1ccccc1)c1ccc2nc[nH]c2c1,15*,-3,/,-8,9,-6
COc1ccc(-c2csc(N3C(=O)C4C5c6ccccc6C(c6ccccc65)[C@@H]4C3=O)n2)cc1 (stereo not given in full),-2,-1,/,-4,9,0
O=C(NCCCN1CCOCC1)c1ccc(CSc2ccc(Cl)cc2)cc1,-3,38*,41,-74,-11,-11
CCOC(=O)c1c(-c2ccc(C)cc2)csc1NC(=O)/C(C#N)=C/c1ccc(O)c(OC)c1,20*,-6,0,29,/,/
Cc1ccc(NC(=S)Nc2ccc(F)cc2)c(C)c1,-6,0,44*,3,2,-3
Cc1cccc(C)c1OCC(=O)Nc1nnc(C2CCCO2)s1 (stereo not given),-8,-20,/,2,-3,-2

# Screening results from PubChem BioAssay.
